Screens: PubChem, several laboratories
Compounds with a hit are over-represented: about 2.6% of the library has one in this group of screens.
SENP6 inh = inhibitors of human SENP6 protease; Recombinant SENP6 catalytic domain, aminoluciferin luminescence; Q9GZR1; 330,000 tested, 1.8% active; inhibition, % at 10 µM;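 active = inhibition above about 50% at the single tested dose, limit read from the data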
Target sequence (Q9GZR1 628-1112 limits assumed): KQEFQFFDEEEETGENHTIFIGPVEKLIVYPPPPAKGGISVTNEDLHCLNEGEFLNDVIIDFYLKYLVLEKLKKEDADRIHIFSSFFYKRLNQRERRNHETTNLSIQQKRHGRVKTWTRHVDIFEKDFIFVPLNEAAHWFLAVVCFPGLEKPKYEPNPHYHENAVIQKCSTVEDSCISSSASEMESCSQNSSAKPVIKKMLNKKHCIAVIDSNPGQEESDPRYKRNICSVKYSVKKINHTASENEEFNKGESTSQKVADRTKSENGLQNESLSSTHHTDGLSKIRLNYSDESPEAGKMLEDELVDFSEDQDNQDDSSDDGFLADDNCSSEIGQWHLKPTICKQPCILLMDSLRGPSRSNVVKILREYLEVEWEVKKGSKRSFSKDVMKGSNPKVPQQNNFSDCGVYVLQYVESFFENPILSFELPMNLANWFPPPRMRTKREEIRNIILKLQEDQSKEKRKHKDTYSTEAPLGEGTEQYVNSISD
SENP7 block = blocks the human protease SENP7 | Q9BQF6 | recombinant SENP7, Z-RLRGG-aminoluciferin luminescence, 40 min | inhibition, % at 5 µM | 330,000 tested, 1.5% active | AID 434973;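 active = inhibition above about 50% at the single test dose, limit read from the data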
SENP8 block-1 = SENP8 (human) protease inhibition; 360,000 tested, 0.64% active; AID 602440; Q96LD8; recombinant SENP8, Nedd8 substrate fluorescence; inhibition, % at 20 µM; in the data active = inhibition mostly above about 40%, no sharp cut-off; inactive = mostly below about 27%
Platelet DG rel = modulates dense granule release in human platelets. human platelet-rich plasma, SFLLRN dense granule ATP release, luminescence. inhibition, %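 (compounds screened at 7.5 µM in platelet-rich plasma)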. 300,000 tested, 0.22% active. AID 1663;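 active = mean replicate score, as percent of positive control, at or above 50; inconclusive = mean below 50 but at least one replicate at or above 50; inactive = mean and every replicate below 50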
SENP1 FRET inh = inhibitors of human SENP1 SUMO protease catalytic domain. inhibition, % at 10 µM. recombinant SENP1 catalytic domain, CyPet-SUMO1-YPet FRET cleavage. Q9P0U3. 360,000 tested, 0.21% active;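 active = inhibition at least 30% at 10 µM, raw YFP signal under a set limit, fluorescence ratio 0.5 to 1.5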
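System: Recombinant human SENP1 catalytic domain, His6-tagged | Incubation: Enzyme reaction for 50 min at room temperature, dark | Medium: Tris pH 8 with BME, BSA, NP40 and catalase | Also added: 25 nM SUMO1 FRET substrate | Compound: 10 µM single point, 0.5% DMSO | Measured by: FRET fluorescence in CFP and YFP emission channels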
SENP8 block-2 = inhibitors of human SENP8 protease. inhibition, % at 10 µM. purified SENP8, Z-RLRGG-aminoluciferin cleavage, luminescence. AID 2540. 330,000 tested, 1.2% active; in the data active = inhibition above about 50%
SENP8 confirm = confirmation of human SENP8 protease inhibitors; shares compounds with SENP7 block; Recombinant SENP8, Z-RLRGG-aminoluciferin luminescence, 60 min; inhibition, % at 12.5 µM; 6,200 tested, 40% active;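 active = mean inhibition across replicates above about 50%, limit read from the data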
SENP6 confirm = confirmation of human SENP6 protease inhibitors; recombinant SENP6, Z-RLRGG-aminoluciferin luminescence; shares compounds with SENP7 block; AID 488915; 6,200 tested, 58% active; inhibition, % at 12.5 µM
SENP7 confirm = human SENP7 inhibition, confirmed | shares compounds with SENP7 block | recombinant SENP7, Z-RLRGG-aminoluciferin luminescence, 40 min | inhibition, % at 12.5 µM | 6,200 tested, 69% active | AID 488917
Casp3 SENP sel = selectivity test for SENP inhibitors: human caspase-3 inhibition; shares compounds with SENP7 block; purified caspase-3, Z-DEVD-aminoluciferin luminescence, 60 min; inhibition, % at 12.5 µM; 6,200 tested, 60% active; AID 488918;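 active = mean inhibition above about 50%, limit read from the data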
SENP luc ctr = counter-screen for SENP inhibitors: luminescence interference. 6,200 tested, 39% active. inhibition, % at 12.5 µM. shares compounds with SENP7 block. Pre-incubated SENP8/Z-RLRGG-aminoluciferin, luciferase luminescence interference. AID 488919;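 active = mean inhibition above about 50% when retested at one dose, limit read from the data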
A number is an active result; n = inactive; u = inconclusive; x = not tested or not shown.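 Rule for the calls, unless noted: active = mean inhibition above about 50% in the one-dose retest (limit read from the data); inactive = the rest.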

SMILES | SENP6 inh | SENP7 block | SENP8 block-1 | Platelet DG rel | SENP1 FRET inh | SENP8 block-2 | SENP8 confirm | SENP6 confirm | SENP7 confirm | Casp3 SENP sel | SENP luc ctr
CC1CN(C(=O)Nc2ccc(F)cc2F)CC(C)O1 (centres undefined) | n | n | n | n | n | n | x | x | x | x | x
Cc1cc(/N=C/N(C)C)on1 | n | n | n | n | n | n | x | x | x | x | x
N=C1S/C(=C\c2ccco2)C(=O)N1c1ccc2c(c1)OCO2 | n | n | n | n | n | n | x | x | x | x | x
COc1ccc(N=Nc2ccc(CO)cc2)cc1 | 51 | 66 | n | n | n | n | 61 | 58 | 83 | 60 | n
CN(C)C(CNC(=O)c1cccc(S(=O)(=O)NCc2ccccc2)c1)c1ccccc1 (centres undefined) | n | n | n | x | n | n | x | x | x | x | x
O=c1c2ccccc2oc2ccc(C#CC3(O)CCCCC3)cc12 | 94 | 89 | n | n | n | 92 | 92 | 94 | 99 | 83 | 68
CCNC(=O)C1(C)CCN(C(=O)c2ccc(N(C)C)cc2)C1 (centres undefined) | x | x | n | x | n | x | x | x | x | x | x
COc1cc(C(CC(=O)Nc2cccc(C)n2)N2Cc3ccccc3C2=O)cc(OC)c1OC (centres undefined) | n | n | n | n | n | n | x | x | x | x | x
COc1cc(-c2nnc(-c3ccccc3)o2)cc(OC)c1OC | n | n | n | n | n | n | x | x | x | x | x
Cc1c(C(=O)Nc2ccccn2)oc2ccccc12 | 64.3 | 75.9 | n | n | n | 57.0 | n | 54.8 | 79.1 | 56.3 | 55.6
O=C(COC(=O)c1ccc(Br)o1)c1ccc(S(=O)(=O)N2CCCCC2)cc1 | n | n | n | x | n | n | x | x | x | x | x
Cc1ccc(O)c(N/C=C/C(=O)c2ccc(F)cc2)c1 | 82 | 68 | n | n | n | 80 | 61 | 80 | 95 | 67 | n
COc1cc(C(C#N)N2N=C(c3ccccc3)CC2c2ccccc2)ccc1O (centres undefined) | 66 | 78 | n | n | n | n | n | n | n | n | n
NC1=NC(=Nc2cccc(S(N)(=O)=O)c2)c2ccccc21 | n | n | n | n | n | n | x | x | x | x | x
CC(=O)c1ccc(S(=O)(=O)N2CCN(C(=O)c3cccc(S(=O)(=O)N4CC(C)OC(C)C4)c3)CC2)cc1 (centres undefined) | x | x | n | x | n | x | x | x | x | x | x
CCCCN1C(C)=CC(=C2C(=O)c3ccccc3C2=O)C=C1C | 60.2 | n | n | n | n | n | 61.1 | 60.3 | 80.8 | 84.7 | n
O=C1C(Cl)=C(NCCc2ccccc2)C(=O)c2ccccc21 | x | x | n | x | n | x | x | x | x | x | x
CC(/C=C1\SC(=S)N(NS(=O)(=O)c2ccccc2)C1=O)=C\c1ccccc1 | 96 | n | n | n | n | 80 | 92 | 92 | n | n | n
CCOc1ccc(-c2nc(-c3cccnc3)no2)cc1 | 72 | 95 | n | n | n | 85 | n | 73 | 91 | 74 | n
O=C(Nc1cnns1)Oc1ccccc1 | x | x | n | x | n | x | x | x | x | x | x
C#CCOc1c(Br)cc(/C=C2/C(=O)ON=C2C)cc1OC | n | n | n | n | n | n | x | x | x | x | x
CCCCc1ccc(NC(=O)c2cnccn2)cc1 | 85 | 92 | n | n | n | 85 | 92 | 95 | 101 | 86 | 58
O=C1CN(S(=O)(=O)c2ccc([N+](=O)[O-])cc2)CC(=O)N1 | n | n | n | n | n | n | x | x | x | x | x
Cc1nc(NC(=O)c2ccccc2)sc1-c1csc(Nc2ccc(F)cc2)n1 | n | n | x | n | x | n | x | x | x | x | x
Cc1ccc(C(=O)c2c3ccc(N)cc3nn2CCC(N)=O)cc1 | 57 | n | n | n | n | n | n | n | n | n | n
